Measured values from the EternaBench riboswitch data.

Tested on: MS2 coat protein
Assay: apparent Kd, MS2 coat protein; higher = weaker binding; RNA-MaP array; FMN 200 µM where present
Outline: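 Stalled E. coli RNA polymerase produced the designs on Illumina sequencing-chip clusters. SNAP-549-labelled MS2 coat protein was added from 0.7 or 1.5 nM, doubling to 3 µM, without and then with constant ligand, in 100 mM Tris-HCl pH 7.5, 80 mM KCl, 4 mM MgCl2, BSA, DTT, yeast tRNA and Tween-20. The apparent Kd is the median of filtered per-cluster fits of green signal normalised to red-channel RNA signal and control-cluster median Fmax.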

[1] = designed as: OFF switch for flavin mononucleotide, no ligand
[2] = ligand present: flavin mononucleotide, designed as: OFF switch for flavin mononucleotide
[3] = designed as: ON switch for flavin mononucleotide, no ligand
[4] = ligand present: flavin mononucleotide, designed as: ON switch for flavin mononucleotide

| Sequence | apparent Kd [1] | apparent Kd [2] | apparent Kd [3] | apparent Kd [4] |
| --- | --- | --- | --- | --- |
| AGUGCCUCGAGAGGAUAUAACAUGAGGAUCACCCAUGUAACAGAGGUGGAAACACCUCUGAAAUGUUAGAAGGCUCGAGGCACA | 40.7 nM | 53.2 nM |  |  |
| ACUAGAUGAGGAUAUGCAUAUUUUCGUGUUCUUCUAGGUUAACAUGAGGAUCACCCAUGUAGAAGGCGUCUAUG | 21.1 nM | 47.6 nM |  |  |
| GCACUUUUAUUUGAACCGUUUCGAACAUGAGGAUCACCCAUGUAGGAUAUGCUAAAAGUUGUGAUGCAGAAGGACAUUAAGUGC | 6.94 nM | 7.5 nM |  |  |
| AAUCCACAUGAGGAUCACCCAUGUGAGGAUAUGAUACUAUGUACUUCGGUACAUAGUAUCAGAAGGCACAAAGG | 54.8 nM | 99.6 nM |  |  |
| AAUAUGUUGCAGAAGGCUAUAUUGUUGUAGUACCUCAUGACAUGAGGAUCACCCAUGUUUUUGUUGGAGGAUAUGCAAUAUAUU | 7.32 nM | 7.07 nM |  |  |
| GUAGCAUACGGAGGAUAUUCAUACCGGAAACGGACAUGAGGAUCACCCAUGUGGCGAAAGCCUUGGAAGAAGGCCGUAUGCUAC |  |  | 3.96 nM | 3.55 nM |
| AGAAACUACGAGAAGGACAUGUGGUCCAAAAGAAACAUGAGGAUCACCCAUGUAGGAUAUCGUAGUUUCAGGAUCGUGAGAUCA | 280 nM | 56.8 nM |  |  |
| AAUAAACUCACAGGAUAUAGCAUCGACGUUGCGAACUUAGCGACGUCGAUGCUAGAAGGGUGAAAACAUGAGGAUCACCCAUGU |  |  | 30.9 nM | 13.4 nM |
| AAUCUAAUCCUUAAACAUGAGGAUCACCCAUGUAUUGGCAAGUAGGAUAUCGAUAAAUAUUUCAACGAGAAGGACUAUACAAAA | 21.7 nM | 31.7 nM |  |  |
| UCGUAUAUACAAGGAUAUCAAUUAUUGCUAAAUUCAACAUGAGGAUCACCCAUGUAACUAUGGAGUGAGAAGGUGUAAUGACUU |  |  | 504 nM | 476 nM |
| AGCUACGUUUCGUAGCAGCUAGGUGAGGAUAUUCAAUUUUUCACAUGAGGAUCACCCAUGUAUGUGAAGAAGGCGCCUAGAAAA |  |  | 12.3 nM | 4.98 nM |
| UUAUGGAGGUAGGAUAUCAUGACGUCUUAGUUGUGAGAAGGGCUUACAUGAGGAUCACCCAUGUGGUGUUUUUG | 584 nM | 192 nM |  |  |
| CUGAGCUGAGGAUAUACAUGAGGAUCACCCAUGUGUUCCAGCUUGGGUACAGGCACAUGUAGAAGGCAGUUCGG | 55.1 nM | 21.4 nM |  |  |
| CCUUUACAUGAGGAUCACCCAUGUCAGGAUAUCCUGUUGUGUUGUCUCGGGCGACACAUGAGCCAGGAGAAGGGACGAAGGGAA | 41.7 nM | 68.1 nM |  |  |
| GUCAGCUCGUGAGGAUAUACAUGUGCUGGAAACAGCACUAUUAAGAUCACAUGAGGAUCACCCAUGUAGAAGGCACGAGCUGAU | 47.3 nM | 630 nM |  |  |
| AAGUCAGCAGGAUAUGCGAUGUUGGGCUAGGUAGCUUGACCACAUGAGGAUCACCCAUGUAGAAGGGCUGGCUA | 17.4 nM | 14 nM |  |  |
| AAUAAUAAGGAGGAUAUCGUAUCGGAGACGAUACGAGAAGGCUUAACAUGAGGAUCACCCAUGUUCCUCAAUAA | 35 nM | 76.7 nM |  |  |
| CCAGUGUCAGGAUAUAUCACAAAGAACCCAACCGGGCUUUGGUAGAAGGGACAUGAGGAUCACCCAUGUUGUUU | 30.9 nM | 44 nM |  |  |
| AAUAUGAGCUGGAAUAAACCUUGAACAUGAGGAUCACCCAUGUAGGAUAUCAGCACGAUAAGUGCUGAGAAGGACAACCAGCUC | 13.6 nM | 15.3 nM |  |  |
| GUGGUAUUCGUAGGAUAUCCGUCGCCACCGUGUGGAGAAGGACGAACAUGAGGAUCACCCAUGUAUCAUGGUGUGGGCGUUGUC | 149 nM | 148 nM |  |  |
| UAGAAGUCAGGAUAUCCAGCUCGUCACUUGCGUGAUGAGUUGGAGAAGGGACAUGAGGAUCACCCAUGUAAAGU | 56.3 nM | 58.3 nM |  |  |
| AUGACUCUAGGAUAUUAGCGGGCCUACAUGAGGAUCACCCAUGUCGUGUCGCGGGUAUGCUGAGAAGGAGAGCACA | 14.2 nM | 17.9 nM |  |  |
| GGCUUAAACACAGGAUAUGGCCUUAGAGUGAGGCCAGAAGGGUGAAGUUCUCAUACAUGAGGAUCACCCAUGUCAAGGAGGCUA |  |  | 857 nM | 201 nM |
| CAGUACUGAGGAUAUACAUGAGGAUCACCCAUGUAAAAAACCUACGAAAGUAGGACAUGUAGAAGGCAGUACUG | 24.2 nM | 76.7 nM |  |  |
| CGUAUGAUGUCAGGAUAUGACGCUGAGAGCACGUCAGAAGGGACAUGAGGAUCACCCAUGUUGGGCUAAUGAAGCUAUGGCACU | 14.6 nM | 43.5 nM |  |  |
| CAGUACUGAGGAUAUACAUGAGGAUCACCCAUGUCUUAAAAGUAGGAUACUACUAUUAGUAGAAGGCAGUACUG | 13.2 nM | 34.9 nM |  |  |
| GUUGUAAUGUCAGGAUAUAUAAUAAGUCAUACAGUAGAAGGGAUAAUUAUACUCAUGUACAUGAGGAUCACCCAUGUUAAAUAG |  |  | 63.6 nM | 37.9 nM |
| AUCAGCUCGGCAGGAUAUACAUCACUGCUUCGGCAGUGUAUUAAGAUCACAUGAGGAUCACCCAUGUAGAAGGGCCGAGCUGAU | 34.1 nM | 389 nM |  |  |
